According to paper PMC9364358 (RSC Advances, 2022):

What was measured:
HDAC6 = molecular target: T1, HDAC6 (Homo sapiens, UniProt Q9UBN7); assay type: biochemical
T1 sequence (Q9UBN7 1-1215): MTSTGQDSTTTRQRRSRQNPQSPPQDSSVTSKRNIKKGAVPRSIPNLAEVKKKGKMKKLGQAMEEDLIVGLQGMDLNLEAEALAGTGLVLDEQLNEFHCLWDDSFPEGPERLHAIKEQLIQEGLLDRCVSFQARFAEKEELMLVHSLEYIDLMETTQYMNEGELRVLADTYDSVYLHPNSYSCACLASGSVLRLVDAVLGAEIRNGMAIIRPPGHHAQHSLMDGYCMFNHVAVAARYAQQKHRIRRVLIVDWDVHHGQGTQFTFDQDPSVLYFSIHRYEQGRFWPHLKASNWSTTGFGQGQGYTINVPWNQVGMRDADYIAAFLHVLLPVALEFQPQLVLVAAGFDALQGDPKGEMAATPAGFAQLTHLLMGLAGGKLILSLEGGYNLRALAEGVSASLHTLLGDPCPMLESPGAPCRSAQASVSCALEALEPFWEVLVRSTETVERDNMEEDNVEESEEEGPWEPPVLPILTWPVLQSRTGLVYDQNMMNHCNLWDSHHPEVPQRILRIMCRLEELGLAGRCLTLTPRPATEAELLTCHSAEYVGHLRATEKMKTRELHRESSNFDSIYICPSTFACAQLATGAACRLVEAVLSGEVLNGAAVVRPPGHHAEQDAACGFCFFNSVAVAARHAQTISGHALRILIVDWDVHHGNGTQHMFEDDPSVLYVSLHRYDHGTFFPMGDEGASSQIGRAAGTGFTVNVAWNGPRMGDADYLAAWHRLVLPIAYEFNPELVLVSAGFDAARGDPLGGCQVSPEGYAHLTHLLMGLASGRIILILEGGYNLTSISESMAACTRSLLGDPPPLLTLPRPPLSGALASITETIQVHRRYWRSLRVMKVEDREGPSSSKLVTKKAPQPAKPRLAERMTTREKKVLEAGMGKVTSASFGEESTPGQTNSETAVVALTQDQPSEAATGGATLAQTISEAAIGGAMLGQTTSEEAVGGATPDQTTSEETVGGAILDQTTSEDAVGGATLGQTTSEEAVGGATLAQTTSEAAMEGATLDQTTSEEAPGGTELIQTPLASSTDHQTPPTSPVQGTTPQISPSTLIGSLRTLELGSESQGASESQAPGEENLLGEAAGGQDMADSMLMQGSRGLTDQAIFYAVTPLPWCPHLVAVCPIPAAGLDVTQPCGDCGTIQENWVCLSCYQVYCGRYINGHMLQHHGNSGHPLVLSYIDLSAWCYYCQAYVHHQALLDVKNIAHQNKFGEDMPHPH
Method in brief: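 HDAC6 enzyme was incubated 30 min with test compound at graded concentrations (DMSO) and HDAC substrate 2 (200 μM stock) in HDAC assay buffer with BSA (1 mg mL−1 stock). The reaction was stopped with HDAC assay developer for 15 min at room temperature, and fluorescence was read at 485/528 nm. A reference HDAC inhibitor served as positive control.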

MOPC-315 cell line = assay: Cytotoxicity; assay type: cell-based
HDACs = assay: Fluorometric HDAC activity assay; assay type: cell-based; settings: MCF-7 cells, 30 μM, 2 h
Method in brief: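 MCF-7 cells grown in RPMI-1640 with 10% FBS and 1% penicillin at 37 °C, 5% CO2, then seeded at 5 × 10^3 cells/well. After 24 h, medium was replaced, and HDAC substrate plus test compound (final 30 μM) or trichostatin A was added for 2 h. Developer mix was then added for 30 min at 37 °C, and fluorescence was read (ex 368 nm, em 442 nm).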

inhibition at 5 µM (HDAC6): 64.5%
Structure (SMILES): O=C(/C=C/c1cccc(S(=O)(=O)Nc2ccccc2)c1)NO [Belinostat]
IC50 (MOPC-315 cell line; Mus musculus, MOPC 315, 24 h, MOPC-315 cell line, 24 h incubation): 318 ± 49 nM
Fold change (MOPC-315 cell line; potency relative to belinostat (belinostat = 1.000), MOPC-315): 1.000
pan-HDAC inhibitory activity (HDAC activity, fluorescence signal) (HDACs): the activity was decreased
